Sampled rows, rich in hits. Any-hit rate of the full collection: about 4.3%.
SMARCA2 activ = activators of SMARCA2 function. activation, % at 9.1 µM. MG213 cells, MMTV-luciferase reporter, dexamethasone, overnight. hit rate 1% among 370,000; in the data active = activation above about 7.8%;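 also: 0% = vehicle wells and 100% = reference activator wells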
AHR activator = human AHR activation. AHR-responsive luciferase reporter cells, luminescence. activation, % at 5 µM. hit rate 2.5% among 320,000; in the data active = activation above about 47%;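 also: 0% = vehicle wells and 100% = reference agonist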
Yeast superoxide = lowers age-related superoxide in aged yeast cells; S. cerevisiae aged cells, superoxide DHE fluorescence; hits give low values; superoxide response (% of plate mean), % at 10 µM; hit rate 0.18% among 330,000; AID 2690;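 active = superoxide response under a set limit, about three screen SD below normal, cut at about 65% in these data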;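 also: yeast aged for seven days with compound at 30 °C before DHE staining; 100% = average MFI of all compound-treated wells on the plate with controls excluded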
SR-BI HDL uptake = mouse SR-BI HDL lipid transfer inhibition; AID 488896; inhibition, % at 12.5 µM; hit rate 0.96% among 320,000; ldlA[mSR-BI] CHO cells, DiI-HDL uptake fluorescence, 3 h; Q61009;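 active = mean replicate inhibition of at least 70% and a set share of replicates each scoring 70 or more; inconclusive = meets just one of the two criteria; inactive = fails both criteria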;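 also: 0% = median of neutral control wells and 100% = median of positive control wells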
Target sequence (Q61009 whole entry, looked up): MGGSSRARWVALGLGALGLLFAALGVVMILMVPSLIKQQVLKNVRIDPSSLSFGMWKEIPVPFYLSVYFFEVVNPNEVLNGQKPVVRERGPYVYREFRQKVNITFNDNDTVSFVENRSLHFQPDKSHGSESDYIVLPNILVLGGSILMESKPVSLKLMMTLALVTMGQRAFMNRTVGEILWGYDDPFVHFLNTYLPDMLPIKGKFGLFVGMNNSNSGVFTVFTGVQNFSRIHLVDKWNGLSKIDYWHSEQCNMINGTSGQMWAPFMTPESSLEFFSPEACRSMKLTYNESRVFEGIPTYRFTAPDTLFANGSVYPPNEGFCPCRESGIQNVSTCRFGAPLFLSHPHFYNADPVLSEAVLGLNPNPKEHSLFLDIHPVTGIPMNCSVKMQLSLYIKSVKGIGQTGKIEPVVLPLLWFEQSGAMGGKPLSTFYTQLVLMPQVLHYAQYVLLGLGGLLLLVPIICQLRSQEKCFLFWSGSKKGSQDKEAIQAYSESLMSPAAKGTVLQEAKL
Hep lipid drop = modulators of hepatic lipid droplet formation; AML12 mouse hepatocytes, oleate lipid droplets, BODIPY imaging; inhibition, % at 6.5 µM; hit rate 0.4% among 240,000;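 active = lipid droplet intensity inhibited by at least 50%, with more than 500 cells counted; inconclusive = wells with under 300 cells, treated as cytotoxic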
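material = mouse AML12 hepatocyte cell line, fixed after treatment | also added = 100 µM oleic acid challenge | doses = compound at 6.5 µM only | schedule = overnight exposure | technique = Image-based BODIPY and DAPI two-channel analysis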
SR-BI uptake up = SR-BI HDL lipid transfer activation; CHO ldlA[mSR-BI] cells, DiI-HDL uptake fluorescence, 3 h; 100 = double the neutral-control signal; activation, % at 12.5 µM; hit rate 0.096% among 320,000; AID 504775;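 active = mean replicate activation of at least 60% and every replicate at or above 60%; inconclusive = mean or all-replicate condition met, but not both; inactive = mean below 60% and not all replicates reaching 60%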;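 also: 0% = median plate neutral-control signal and 100% = twice that signal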
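System: CHO ldlA[mSR-BI] cells / Medium: HEPES-buffered (25 mM, pH 7.4) F12 plus 0.5% BSA / Probe or stimulus: labelled HDL, 10 µg/mL / Doses: single compound concentration, delivered by pin transfer / Schedule: 3 h, 37 °C / Measured by: DiI fluorescence, bottom read / Measure: cell-associated DiI fluorescence as measure of HDL uptake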
SMARCA2 act conf = confirmation of SMARCA2 (BRM) function activators. AID 652260. hit rate 30% among 3,500. shares compounds with SMARCA2 activ. activation, % at 9.1 µM. MG213 cells, MMTV-luciferase with dexamethasone, luminescence, overnight; MG213 cells expressing E1A, Rb sequestered; DMSO wells 0%, reference activator 100%;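 active = activation above its plate's cutoff, the mean activation of tested wells plus 3 SD, cut at about 7.9% in these data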
GAL4-VP16 Luc = counter-screen for SMARCA2 activators: GAL4-VP16 luciferase reporter activation | shares compounds with SMARCA2 activ | HEK293 GAL4-VP16 pG5luc reporter, luciferase luminescence; scaled: DMSO wells 0%, SAHA wells 100% | activation, % at 9.1 µM | hit rate 41% among 3,500 | AID 686939;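 active = activation above the solvent-only control well mean plus 3 SD, averaged across control plates, cut at about 5.2% in these data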
Starred values were filed as active, the others as inactive; ? = inconclusive; · = not tested or not shown.

SMILES	SMARCA2 activ	AHR activator	Yeast superoxide	SR-BI HDL uptake	Hep lipid drop	SR-BI uptake up	SMARCA2 act conf	GAL4-VP16 Luc
COc1cccc(-c2ccc3c(N)c(C(=O)NC4CC4)sc3n2)c1	13*	-3	110	·	2	·	3	8.5*
O=C(Nc1ccncc1)c1cc(-c2ccccc2)nc2ccccc12	1	·	·	·	·	·	·	·
N#Cc1c(Nc2ccccc2Cl)s[nH]c1=O	8.8*	-3	99	-5	-11	5	7	0
Cc1nc(-c2ccc(Cl)cc2)sc1C(=O)O	6	7	131	9	5	-9	·	·
CC(C)(C)c1ccc(-c2nnc(SCC(=O)NC3CC3)o2)cc1	9.0*	6	121	1	·	-1	0	5.5*
CC1(C)CC(NC(=O)c2cc(Cl)ccc2Cl)CC(C)(C)N1	10*	3	92	-1	-1	1	-3	0
S=C1Nc2ccccc2CS1	2	·	·	·	·	·	·	·
Cc1ccc(C=Nn2c(-c3n[nH]c4c3CCC4)n[nH]c2=S)s1	-2	·	·	·	·	·	·	·
COc1cccc(-c2nn(-c3ccccc3)cc2CN(C)Cc2ccno2)c1	-5	14	94	50	-9	-50	·	·
Nc1ccccc1C=C1Cc2ccccc2C1=O	7	·	·	20	·	-20	·	·
COC(=O)[C@]1(C#N)CC(=O)N(C(C)C)[C@@H]1c1ccccc1	2	·	·	·	·	·	·	·
CC(C)CCN(C(=O)c1ccccn1)c1c(N)n(Cc2ccccc2)c(=O)[nH]c1=O	8.3*	0	81	-10	·	10	-5	0
Cc1onc(-c2ccccc2Cl)c1C(=O)NC(=S)Nc1ccc(C(C)(C)C)cc1	11*	6	89	9	-4	-9	3	-1
Nc1ccc(CCNc2ncnc3c2ncn3[C@@H]2O[C@H](CO)[C@@H](O)[C@H]2O)cc1	-3	3	108	-12	·	12	·	·
CN(C(=O)[C@@H](C1CC1)[C@@H](O)c1ccc2ccccc2c1)c1ccccc1	-4	·	·	·	·	·	·	·
COc1cccc(CNC(=O)COC(=O)c2nc(Cl)c(Cl)c(Cl)c2Cl)c1	17*	0	119	-16	·	16	26*	2
COc1cccc(-c2nc(N3CCN(C)CC3)c3ccccc3n2)c1O	19*	6	95	·	5	·	19*	3
CCOC(=O)[C@@]12CCCC3=C1N(CCC3)C(=O)[C@H]2CC(=O)NCCC(C)C	-2	·	·	·	·	·	·	·
CCN1CCN(Cc2ccc(NC(=O)c3cc(NC(=O)C(=O)c4c[nH]c5ccccc45)cc(OC)c3)cc2C(F)(F)F)CC1	10*	1	106	-16	-13	16	-15	3
CN(C(=O)[C@@H](Cc1ccccc1)NC(=O)[C@H]1O[C@@H](n2ccc(=O)[nH]c2=O)[C@H](O)[C@@H]1O)C1CCCCC1	-5	·	·	·	·	·	·	·
COc1ccc(CCNC(=O)c2ccc(OC)c(OC)c2)cc1OC	-2	0	107	10	·	-10	·	·
CCSc1nnc(NC(=O)c2ccccc2)s1	11*	6	102	3	24	-3	5	5.5*
Cc1nc(-c2ccccc2)nc2[nH]c(=O)n(-c3ccccc3)c(=O)c12	11*	-7	106	-7	12	7	3	6.3*
COC(=O)[C@H](CC(C)C)N(CCCc1cn(Cc2ccccc2)nn1)S(=O)(=O)c1ccccc1Br	0	·	·	·	·	·	·	·
CCOC(=O)c1cnc2c(C(=O)OC)cccc2c1NCc1ccco1	8.0*	-1	92	-11	-9	11	7	1
SMILES	SMARCA2 activ	AHR activator	Yeast superoxide	SR-BI HDL uptake	Hep lipid drop	SR-BI uptake up	SMARCA2 act conf	GAL4-VP16 Luc
O=C(NCc1cccs1)c1ccc([N+](=O)[O-])cc1Cl	13*	5	96	-13	-26	13	2	2
O=C(COC(=O)c1ccccc1)NC1CCCC1	10*	2	92	7	-3	-7	4	2
COC(=O)c1cc2c(c3c4cc(OC)ccc4n(S(=O)(=O)c4ccc(F)cc4)c13)C(=O)N(Cc1ccccc1)C2	-4	·	·	·	·	·	·	·
C/C=C/c1ccccc1OCCCN1CCC(C(O)(c2ccccc2)c2ccccc2)CC1	-7	·	·	·	·	·	·	·
CCCN1CCCCC(NC(C)=O)C1=O (stereo unspecified)	-1	·	·	·	·	·	·	·
Cn1sc(NC(=O)c2ccc(Cl)cc2)nc1=O	8.4*	10	104	-4	·	4	3	11*
CCN1CC(CN(C)Cc2nc(-c3ccco3)oc2C)CC1=O (stereo unspecified)	0	1	97	0	3	0	·	·
Cc1ccc(NC(=O)Cc2cccc(OC(F)F)c2)c(S(=O)(=O)N2CCOCC2)c1	-6	·	·	·	·	·	·	·
COc1ccc(-n2ncc3c2CC(C)(C)CC3NC(=O)Cc2nonc2C)cc1 (stereo unspecified)	8.0*	1	99	18	-7	-18	2	0
COC(=O)Cc1ccc(NC(=O)c2ccc(Br)o2)cc1	6	-1	102	7	-5	-7	·	·
CCc1ccc(-c2cc3c(=O)n(CC(=O)NCCCN4CCC(Cc5ccccc5)CC4)nc(C)n3n2)cc1	10*	2	128	14	-16	-14	-11	3
c1ccc(-c2nc3ccccc3[nH]2)cc1	6	27	100	14	-6	-14	·	·
CC(C)CC(=O)Nc1ccnn1C1CCN(C(=O)c2ccc(Cl)cc2F)CC1	-1	9	86	-10	13	10	·	·
COC(=O)C1=C(C)OC(N)=C(C#N)C1c1c(C)nn(-c2ccccc2)c1Cl (stereo unspecified)	11*	0	96	3	5	-3	-1	1
O=C(c1ccccc1)N1CCC(c2nc(-c3ccc(S(=O)(=O)N4CCOCC4)cc3)no2)CC1	-9	0	95	-1	·	1	·	·
Fc1ccc2cnc(-c3ccccc3F)cc2c1	5	32	99	22	·	-22	·	·
COc1ccc(C(=O)N/N=C/c2cccnc2)cc1	11*	14	83	9	·	-9	4	2
Cc1ccc(C(=O)CCNc2cccc(Br)c2)o1	8.8*	-2	86	13	·	-13	2	1

Screening results as filed in PubChem.
